Data on 1 compound can be found in ChEMBL document CHEMBL4699636, “Novel 2,7-Diazaspiro[4,4]nonane Derivatives to Inhibit Mouse and Human Osteoclast Activities and Prevent Bone Loss in Ovariectomized Mice without Affecting Bone Formation” (J Med Chem, 2020).

Activity calls are given as the source filed them. The calls are words filed in the database; no cut-off is given here.

One data set deals with Osteoclast. Briefly: Inhibition of resorption activity of mouse peripheral blood cell-derived osteoclasts at 5-10 uM incubated for 48 hrs by Kossa-staining based assay. In kind it is functional, tissue-based. The note with it: dose microM 5-10, time 48.0 hrs, in the assay text read “bone marrow-derived” for “peripheral blood cell-derived”. In a few lines:
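Osteoclasts from C57BL/6J mouse bone marrow, M-CSF then M-CSF 30 ng/mL plus RANKL 100 ng/mL. Day-3 cells reseeded on calcium phosphate-coated wells, compound added next day in 0.5% DMSO for 48 h, 8 wells per condition. 4 wells TRAP-stained for osteoclast counts, 4 von Kossa-stained for resorbed area. Activity expressed as resorption normalized to osteoclast number.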

A short description of data set [1]: Toxicity in C57BL6/J mouse model of OVX-induced bone loss assessed as effect on body weight at 20 mg/kg, IP BID for 4 weeks. Type of data set: organism-based. The conditions noted are these: in vivo, 672 h. In a few lines: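 Body weight tracked in 12-week-old OVX C57BL6/J mice during 4 weeks of ip 20 mg/kg q.d. or b.i.d. dosing in 0.485% carboxymethylcellulose/3% Tween 80, 10 mL/kg.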

Data set [2] can be described thus: Toxicity in C57BL6/J mouse model of OVX-induced bone loss assessed as effect on osteoclast numbers per bone perimeter at 20 mg/kg, IP BID for 4 weeks. Type of data set: organism-based. The note with it: in vivo, 672 h. In a few lines: (§1)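 OVX mice, 12 weeks old, ip 20 mg/kg q.d. or b.i.d. for 4 weeks in CMC/Tween 80 vehicle. Distal right femur taken day 28. Static trabecular parameters measured on one 4-µm Masson-Goldner trichrome section, ROI 0.75 mm². n=10 per group, 9 in OVX+vehicle.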

Data set [3] relates to Mus musculus. Briefly: Antiosteoporotic activity in C57BL6/J mouse model of OVX-induced bone loss assessed as trabecular bone volume per tissue volume level in femoral metaphysis at 20 mg/kg, ip QD for 4 weeks by histomorphometry (11.67 +/- 2.37%). In kind it is functional. In a few lines:
as §1

The test system of data set [4] is Mus musculus. Briefly: Antiosteoporotic activity in C57BL6/J mouse model of OVX-induced bone loss assessed as trabecular thickness level in femoral metaphysis at 20 mg/kg, ip QD for 4 weeks by histomorphometry (39.96 +/- 5.42 um). Type of data set: functional. In a few lines: as §1
Data set [5] has as its system Mus musculus. Briefly: Antiosteoporotic activity in C57BL6/J mouse model of OVX-induced bone loss assessed as trabecular number level in femoral metaphysis at 20 mg/kg, ip QD for 4 weeks by histomorphometry (2.99 +/- 0.80 /mm). In kind it is functional. In a few lines: as §1
The test system of data set [6] is Mus musculus. Briefly: Antiosteoporotic activity in C57BL6/J mouse model of OVX-induced bone loss assessed as trabecular bone volume per tissue volume level in tibial metaphysis at 20 mg/kg, ip QD for 4 weeks by microCT analysis (17.49 +/- 2.91 %). Type of data set: functional.
In data set [7] the test system is Mus musculus. Briefly: Antiosteoporotic activity in C57BL6/J mouse model of OVX-induced bone loss assessed as trabecular pattern factor level in tibial metaphysis at 20 mg/kg, ip QD for 4 weeks by microCT analysis (17.17 +/- 3.41 […]). In kind it is functional.
Data set [8] has as its system Mus musculus. Briefly: Antiosteoporotic activity in C57BL6/J mouse model of OVX-induced bone loss assessed as degree of anisotropy (range 0-1) level in tibial metaphysis at 20 mg/kg, ip QD for 4 weeks by microCT analysis (0.53 +/- 0.07). In kind it is functional.
Data set [9] has as its system Mus musculus. Briefly: Antiosteoporotic activity in C57BL6/J mouse model of OVX-induced bone loss assessed as structure model index level in tibial metaphysis at 20 mg/kg, ip QD for 4 weeks by microCT analysis (1.92 +/- 0.19). Type of data set: functional. The note with it: dose […].
The subject of data set [10] is Mus musculus. Briefly: Antiosteoporotic activity in C57BL6/J mouse model of OVX-induced bone loss assessed as trabecular thickness level in femoral metaphysis at 20 mg/kg, ip BID for 4 weeks by histomorphometry (39.96 +/- 5.42 um). Type of data set: functional. In a few lines:
as §1

Data set [11] has as its system Mus musculus. Briefly: Antiosteoporotic activity in C57BL6/J mouse model of OVX-induced bone loss assessed as trabecular separation level in femoral metaphysis at 20 mg/kg, ip BID for 4 weeks by histomorphometry (319.80 +/- 106.52 um). In kind it is functional. In a few lines: as §1
Data set [12] has as its system Mus musculus. Briefly: Antiosteoporotic activity in C57BL6/J mouse model of OVX-induced bone loss assessed as trabecular bone volume per tissue volume level in tibial metaphysis at 20 mg/kg, ip BID for 4 weeks by microCT analysis (17.49 +/- 2.91 %). In kind it is functional.
Data set [13] deals with Mus musculus. Briefly: Antiosteoporotic activity in C57BL6/J mouse model of OVX-induced bone loss assessed as trabecular pattern factor level in tibial metaphysis at 20 mg/kg, ip BID for 4 weeks by microCT analysis (17.17 +/- 3.41 […]). Type of data set: functional.
Data set [14] concerns Mus musculus. Briefly: Antiosteoporotic activity in C57BL6/J mouse model of OVX-induced bone loss assessed as degree of anisotropy (range 0-1) level in tibial metaphysis at 20 mg/kg, ip BID for 4 weeks by microCT analysis (0.53 +/- 0.07). Type of data set: functional.
A short description of data set [15]: Toxicity in C57BL6/J mouse model of OVX-induced bone loss assessed as effect on bone formation by measuring bone formation rate per trabecular bone surface level in femoral metaphysis at 20 mg/kg, ip QD for 4 weeks by histomorphometry ([…]). The note with it: in vivo, 672 h. Type of data set: organism-based.
Data set [16] can be described thus: Toxicity in C57BL6/J mouse model of OVX-induced bone loss assessed as effect on bone formation by measuring number of osteoblasts per bone surface level in femoral metaphysis at 20 mg/kg, ip BID for 4 weeks by histomorphometry (4.55 +/ 2.53 /mm). In kind it is organism-based. The note with it: in vivo, 672 h. In a few lines:
as §1

Data set [17] is described as follows: Toxicity in C57BL6/J mouse model of OVX-induced bone loss assessed as effect on bone formation by measuring osteoblast surface per trabecular bone surface level in femoral metaphysis at 20 mg/kg, ip BID for 4 weeks by histomorphometry (5.03 +/ 2.92 %). Type of data set: organism-based. The conditions noted are these: in vivo, 672 h. In a few lines: as §1
The nature of data set [18]: Toxicity in C57BL6/J mouse model of OVX-induced bone loss assessed as effect on bone formation by measuring mineralizing surface per trabecular bone surface level in femoral metaphysis at 20 mg/kg, ip BID for 4 weeks by histomorphometry (27.90 +/ 8.22 %). Type of data set: organism-based. The note with it: in vivo, 672 h.
Data set [19] is described as follows: Toxicity in C57BL6/J mouse model of OVX-induced bone loss assessed as effect on bone formation by measuring mineralizing mineral apposition rate level in femoral metaphysis at 20 mg/kg, ip BID for 4 weeks by histomorphometry (1.62 +/ 0.21 um/d (lcm)). In kind it is organism-based. The note with it: in vivo, 672 h.
Data set [20] can be described thus: Toxicity in C57BL6/J mouse model of OVX-induced bone loss assessed as effect on bone formation by measuring osteocalcin level at 20 mg/kg, ip BID for 4 weeks […]. In kind it is organism-based. The conditions noted are these: in vivo, 672 h.
Data set [21] deals with Osteoclast (Homo sapiens). Briefly: Inhibition of resorption activity of human peripheral blood cell-derived osteoclasts incubated for 48 hrs by Kossa-staining based assay.
The test system of data set [22] is Osteoclast (Homo sapiens). Briefly: Inhibition of resorption activity of human peripheral blood cell-derived osteoclasts at 1-20 uM incubated for 48 hrs by Kossa-staining based assay. The conditions noted are these: dose microM 1-20, time 48.0 hrs.
Data set [23] deals with Osteoclast (Homo sapiens). Briefly: Toxicity in human peripheral blood cell-derived osteoclasts assessed as reduction in osteoclasts number up to 20 uM incubated for 48 hrs by TRAP-staining based assay.

As to `O=S1(=O)N(c2ccccc2)C[C@H](O)[C@]12CCN(Cc1ccc(Cl)cc1)C2` (racemic), the inhibition result (in the data set with Osteoclast; in [22]) was “Active” throughout. Further, the Activity entry was “Non-Toxic” in data set [1]; “Non-Toxic” in [2]; 12.02% in the data set with Mus musculus [3]; 41.8 µm with Mus musculus [4]; 2.83 /millimeter in the data set with Mus musculus [5]; 19.48% with Mus musculus [6]. Further, the Activity in the data set with Mus musculus [7] is 13.7 1/mm; in the data set with Mus musculus [10], 47.2 µm; in the data set on Mus musculus [11], 251.29 um; with Mus musculus [12], 25.3%; in the data set with Mus musculus [13] it was 6.51 1/mm; in data set [15] it was 184.98 um3/um2/yr. The Activity in [16] is listed as 3.63 /millimeter; in [17] it was 4.01%; in data set [18], 26.07%; in data set [19] it was 1.65 micrometer/day; in data set [20] it was 109.97%; in data set [23] it was “Non-Toxic”. Moreover, the figures for the Activity_index with Mus musculus [8], with Mus musculus [9] and in the data set on Mus musculus [14] were 0.5, 1.88 and 0.45, respectively. In addition, in [21], the 50% inhibitory concentration (IC50) (usually the point on the concentration scale where inhibition reaches its midpoint) was determined as 3.44 µM.
